This passage reports outcome, activation and potentiation results from PubChem BioAssay.

Active and inactive are the calls of the source.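 Rule for the calls, unless noted: active = mean duplicate potentiation above the buffer control mean plus 5 SD of buffer wells; inactive = the rest.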

Test [1] is described as follows: nonspecific flux increase, KCNQ1-free cells – parental CHO cells, counter-screen for KCNQ1 potentiator project (AID 493006;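 active = duplicate-averaged activation above buffer control mean plus 5 SD of those controls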). Particulars: parental CHO-K1 cells, FluxOR thallium flux, at 10 µM; active compounds read high. An outline of the steps:
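Assay system: Untransfected host CHO-K1 cells with FluxOR thallium dye | Probe or stimulus: Potassium/thallium depolarization pulse | Schedule: Overnight 37 °C plating, 90 min RT dye, 20 min compound | Detection: Kinetic thallium-flux fluorescence | Read-out: Max-minus-min fluorescence over baseline, percent of buffer-to-R-L3 span | Benchmarks: Low control buffer, high control R-L3 activator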

Test [2] concerns the target Potassium voltage-gated channel subfamily KQT member 1 (Homo sapiens) (UniProt P51787). In words: enhancement of KCNQ1 channel thallium flux – FluxOR thallium flux, CHO cells, duplicates, confirmation (AID 493007;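 active = potentiation averaged over duplicate wells exceeding buffer-only control mean by more than 3 SD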;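 for outcome: cells depolarized by a potassium plus thallium sulfate stimulus after compound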). The following applies: KCNQ1 cell line, FluxOR thallium flux fluorescence, at 10 µM; active compounds read high, % of reference activator effect, buffer zero. An outline of the steps: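 Material: KCNQ1-expressing CHO cell line; Incubation: FluxOR dye loading 90 min, compound exposure 20 min, room temperature; Detection: FluxOR Tl+ flux fluorescence, 10 s baseline plus 110 s recording; Read-out: percent activation between buffer and R-L3 responses; Control set: buffer-only wells as 0% and R-L3 activator as 100%; Replication: duplicate wells per compound.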

Test [3] addresses Potassium voltage-gated channel subfamily KQT member 2 (Rattus norvegicus) (UniProt O88943). The experiment in a line: KCNQ2 thallium flux enhancement – KCNQ2-CHO-K1 cells, selectivity assay for KCNQ1 potentiator project (AID 493009).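 Note: assay conditions were tuned for KCNQ1 rather than KCNQ2 modulators; signal is max minus min fluorescence divided by baseline after thallium stimulus.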 The following applies: FluxOR thallium flux fluorescence, at 10 µM; active compounds read high, scaled: buffer 0, activator control 100.
Test [4] has as its target Potassium voltage-gated channel subfamily KQT member 1 (Homo sapiens) (UniProt P51787). In words: KCNQ1 activators by electrophysiology – IonWorks patch clamp, KCNQ1-CHO cells, orthogonal assay for KCNQ1 potentiator project, confirmation (AID 493184;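 active = current rise at least 3 SD above the untreated control mean in each of two repeat wells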). The following applies: automated patch clamp current, at 10 µM; active compounds read high. An outline of the steps: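 assay system = KCNQ1-expressing CHO cells | medium = external bath solution at pH 7.4 | probe or stimulus = 2,000 ms depolarization, -90 to +40 mV | compound dosing = 10 µM final, single point | measured by = automated voltage clamp, amphotericin B perforated patch | measure = percent current increase versus pre-compound level | replication = duplicates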

Sequence of Potassium voltage-gated channel subfamily KQT member 2 (Rattus norvegicus) (O88943 whole entry, looked up): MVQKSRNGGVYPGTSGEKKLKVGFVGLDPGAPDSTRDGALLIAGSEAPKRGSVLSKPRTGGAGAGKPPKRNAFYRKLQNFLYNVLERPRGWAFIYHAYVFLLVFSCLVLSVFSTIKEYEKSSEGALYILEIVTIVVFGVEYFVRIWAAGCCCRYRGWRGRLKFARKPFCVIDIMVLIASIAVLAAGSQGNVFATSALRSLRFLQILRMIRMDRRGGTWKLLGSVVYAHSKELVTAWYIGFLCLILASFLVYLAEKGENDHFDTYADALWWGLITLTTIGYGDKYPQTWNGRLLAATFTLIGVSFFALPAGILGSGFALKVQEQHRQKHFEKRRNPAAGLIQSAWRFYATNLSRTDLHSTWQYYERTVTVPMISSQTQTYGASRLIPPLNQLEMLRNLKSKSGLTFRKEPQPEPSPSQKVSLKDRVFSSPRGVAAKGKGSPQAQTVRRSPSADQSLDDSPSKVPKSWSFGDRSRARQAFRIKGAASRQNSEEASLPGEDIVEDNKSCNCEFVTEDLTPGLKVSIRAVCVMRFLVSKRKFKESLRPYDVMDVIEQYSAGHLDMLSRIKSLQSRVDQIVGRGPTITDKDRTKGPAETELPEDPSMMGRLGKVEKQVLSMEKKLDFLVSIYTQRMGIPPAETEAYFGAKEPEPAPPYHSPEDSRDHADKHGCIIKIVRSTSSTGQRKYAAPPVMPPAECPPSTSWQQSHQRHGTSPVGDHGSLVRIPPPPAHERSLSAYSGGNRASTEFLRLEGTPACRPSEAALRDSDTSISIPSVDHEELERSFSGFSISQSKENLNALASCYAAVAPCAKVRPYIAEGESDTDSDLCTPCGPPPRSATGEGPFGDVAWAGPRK
Sequence of Potassium voltage-gated channel subfamily KQT member 1 (Homo sapiens) (P51787 whole entry, looked up): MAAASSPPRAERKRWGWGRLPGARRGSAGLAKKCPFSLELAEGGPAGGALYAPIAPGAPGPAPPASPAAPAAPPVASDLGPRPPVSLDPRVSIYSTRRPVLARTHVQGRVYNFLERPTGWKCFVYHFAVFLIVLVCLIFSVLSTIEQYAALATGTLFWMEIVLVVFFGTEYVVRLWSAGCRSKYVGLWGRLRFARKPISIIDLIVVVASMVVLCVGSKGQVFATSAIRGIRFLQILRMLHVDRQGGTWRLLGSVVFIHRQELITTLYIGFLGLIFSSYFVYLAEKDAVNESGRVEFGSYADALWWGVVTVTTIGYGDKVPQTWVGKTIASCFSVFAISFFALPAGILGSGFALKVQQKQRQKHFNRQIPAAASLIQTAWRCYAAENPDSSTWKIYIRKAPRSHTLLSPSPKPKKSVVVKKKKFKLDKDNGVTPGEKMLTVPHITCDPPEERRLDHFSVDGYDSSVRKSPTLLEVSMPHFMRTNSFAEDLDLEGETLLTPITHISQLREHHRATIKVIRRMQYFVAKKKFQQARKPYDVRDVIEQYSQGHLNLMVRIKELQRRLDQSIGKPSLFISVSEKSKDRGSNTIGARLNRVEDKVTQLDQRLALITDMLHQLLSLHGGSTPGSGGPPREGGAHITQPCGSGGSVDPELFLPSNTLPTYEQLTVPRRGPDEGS

Consider `Cc1ccc(C(C(=O)NC2CCCCC2)N(Cc2cccnc2)C(=O)C2COc3ccccc3O2)o1` (stereo not given), for which the result in test [1], in test [2], in test [3] and in test [4] was inactive.

As for `S=c1nc[nH]c2c1cnn2-c1ccccc1`, the activation in test [1] was 168% (active). In addition, the potentiation in test [2] was 29.5% (active); in test [3], 222% (active). The result in test [4] was inactive.

For `CC(C)(C)c1ccc(Oc2ccc(N)cn2)cc1`, the activation in test [1] was 260% (active). Moreover, the potentiation is 81.5% (active) in test [2] and 282% (active) in test [3]. The outcome in test [4] was inactive.

For the compound `Cc1ccc(OCC(=O)NCCCNC(=O)c2ccncc2)cc1C`, the outcome in test [1], in test [2], in test [3] and in test [4] was inactive.

`O=C(NCCCn1ccnc1)c1cc(C2CC2)on1`: the outcome in test [1], in test [2], in test [3] and in test [4] was inactive.

In the case of `Fc1ccccc1Nc1nc(Cl)nc(Cl)n1`, the outcome in test [1], in test [2], in test [3] and in test [4] was inactive.

Regarding `Cc1cc(Br)ccc1OCC(=O)NNC(=O)C(=O)Nc1ccccc1`, the activation in test [1] is 406% (active). Besides, the potentiation was 224% (active) in test [2] and 478% (active) in test [3]. The outcome in test [4] was inactive.

Regarding `Cc1ccc(-n2cnnn2)c2cccnc12`, the outcome in test [1], in test [2], in test [3] and in test [4] was inactive.

Turning to `Fc1ccccc1C(c1nnnn1C1CCCC1)N1CCN(Cc2ccccc2)CC1` (stereo not given), the outcome in test [1], in test [2], in test [3] and in test [4] was inactive.

Regarding `S=c1[nH]nc(-c2ccc(Cl)cc2)n1/N=C/C=C/c1ccco1`, the activation in test [1] is 159% (active). Further, the potentiation in test [2] was 32% (active). Besides, the outcome in test [3] and in test [4] was inactive.

Take `O=C(NN=C1c2ccccc2-c2ccccc21)c1ccccc1Br`: the outcome in test [1], in test [3] and in test [4] was inactive. Moreover, in test [2], the potentiation was 37% (active).

As to `COc1ccccc1CNCc1cccc(Oc2ccccc2)c1`, the result in test [1], in test [2], in test [3] and in test [4] was inactive.

In the case of `CC(C)CSC1=NSC2=NC(=O)/C(=C\c3ccccc3)C(=N)N12`, the activation in test [1] was 198% (active). Besides, the potentiation in test [2] was 58% (active); in test [3], 204% (active). The outcome in test [4] was inactive.

As for `Cc1ccc(C2C(/C=C3/SC(=S)NC3=O)=C(c3cccs3)Oc3ccccc32)cc1` (stereo not given), in test [1], the activation is 142% (active). Besides, the potentiation in test [2] was 33% (active). Also, the result in test [3] and in test [4] was inactive.

As for `CCCCCCCCCCC[N+](C)(C)CC/C=C1/c2ccccc2Sc2ccc(Cl)cc21`, the activation in test [1] was 184% (active). Further, the potentiation in test [2] is 64% (active). The result in test [3] and in test [4] was inactive.

For `CC1(C)CC2CC(C)(CN2C(=S)NC(=O)c2ccccc2Cl)C1` (stereo not given), the activation in test [1] is 341% (active). Also, the potentiation in test [2] is 154% (active); in test [3], 426% (active). The outcome in test [4] was inactive.

For `CCN(CC)CC(O)Cn1c2ccccc2c2ccccc21` (stereo not given), the outcome in test [1], in test [2], in test [3] and in test [4] was inactive.

For the compound `COc1ccc(C(=O)NNC(=O)C(=O)NC2CCCCC2)cc1`, the outcome in test [1] and in test [4] was inactive. Further, the potentiation in test [2] is 22% (active); in test [3] it was 168% (active).

In the case of `CCOc1ccccc1C1CC(=O)Nc2cc3c(cc21)OCCO3` (stereo not given), the outcome in test [1], in test [2], in test [3] and in test [4] was inactive.

Turning to `C/C(N)=C(/C#N)C(=O)CSc1nc2ccccc2c(=O)n1Cc1ccc(F)cc1`, the activation in test [1] was 178% (active). Further, the potentiation in test [2] was 48.5% (active); in test [3] it was 194% (active). The outcome in test [4] was inactive.

Regarding `COc1ccc(/C=C2/S/C(=N/N=C3\CC4CCC3(C)C4(C)C)NC2=O)cc1` (stereo not given), the result in test [1] and in test [4] was inactive. The potentiation in test [2] is 21% (active); in test [3], 186% (active).

Take `COc1ccc(C(=O)NNC(=O)C(=O)Nc2ccc(C)cc2)cc1`: in test [1], the activation is 254% (active). In addition, the results for the potentiation in test [2] and in test [3] were 123% (active) and 380% (active), respectively. Moreover, the outcome in test [4] was inactive.

Regarding `O=C(COc1ccccc1F)Nc1ccc(S(=O)(=O)NCc2ccco2)cc1`, the result in test [1], in test [2], in test [3] and in test [4] was inactive.

As for `O=C(NC(=S)N(CCCCO)C1CCCCC1)c1sc2ccccc2c1Cl`, the activation in test [1] is 368% (active). The potentiation in test [2] was 192% (active); in test [3], 392% (active). Moreover, the result in test [4] was inactive.

Consider `COc1ccc(CCN=C(N)NS(=O)(=O)c2ccc(F)cc2)cc1OC`, for which the result in test [1], in test [2], in test [3] and in test [4] was inactive.

On to `Cc1ccc(C(=O)OCC(=O)N(C)c2ccccc2)cc1C`, for which the activation in test [1] was 397% (active). Further, the figures for the potentiation in test [2] and in test [3] were 252% (active) and 405% (active), respectively. The outcome in test [4] was inactive.

For `Cc1ccc(OCCCC(=O)NCc2ccco2)c(C)c1`, the outcome in test [1], in test [2], in test [3] and in test [4] was inactive.

`CCc1ccc2nc(N(CCCN(C)C)C(=O)c3ccc(S(=O)(=O)N4CCCc5ccccc54)cc3)sc2c1`: the result in test [1], in test [2], in test [3] and in test [4] was inactive.

Take `Cc1cccc(/C=N/n2c(COc3ccccc3)n[nH]c2=S)c1`: the outcome in test [1] and in test [4] was inactive. The potentiation in test [2] was 60.5% (active); in test [3] it was 142% (active).

As for `O=C(NNC(=O)c1ccc(Cl)c(Cl)c1)c1ccncc1`, the outcome in test [1], in test [3] and in test [4] was inactive. Moreover, the potentiation in test [2] was 18.5% (active).
